The source made the active and inactive calls. The calls are words filed in the database; no cut-off is given here.
Tests used:
[1] = Antiproliferative activity against human DU145 cells after 48 hrs by MTT assay; assay type: functional, cell-based; conditions: DU-145, 48 h
Outline: (§1)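 MTT assay. Cells seeded in DMEM with 10% FBS and left 24 h at 37 °C in CO2 before compound treatment for 48 h. MTT (5 mg/mL stock) added for 4 h, formazan dissolved in DMSO, absorbance read at 570 nm. IC50 taken as the mean of three independent experiments.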

[2] = Antiproliferative activity against human HeLa cells after 48 hrs by MTT assay; assay type: functional, cell-based; outline: as §1
[3] = Antiproliferative activity against human A549 cells after 48 hrs by MTT assay; assay type: functional, cell-based; conditions: A549, 48 h; outline: as §1
[4] = Antiproliferative activity against human HepG2 cells after 48 hrs by MTT assay; assay type: functional, cell-based; conditions: HepG2, 48 h; outline: as §1
[5] = Antiproliferative activity against human MCF7 cells after 48 hrs by MTT assay; assay type: functional, cell-based; conditions: MCF7, 48 h; outline: as §1
[6] = Cell cycle arrest in human A549 cells assessed as accumulation at S phase at 50 nM after 48 hrs by propidium iodide staining based flow cytometry (reference value: 9.4%); assay type: functional
Outline: (§2)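 A549 cells exposed for 48 h at 50 or 100 nM. Cells harvested, washed in PBS, fixed in ice-cold 70% ethanol and stained with propidium iodide. Phase distribution (G0/G1, S, G2/M) measured by flow cytometry against untreated cells.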

[7] = Cell cycle arrest in human A549 cells assessed as accumulation at G2/M phase at 50 nM after 48 hrs by propidium iodide staining based flow cytometry (reference value: 12.1%); assay type: functional; outline: as §2
[8] = Cell cycle arrest in human A549 cells assessed as accumulation at G0/G1 phase at 100 nM after 48 hrs by propidium iodide staining based flow cytometry (reference value: 78.5%); assay type: functional; outline: as §2
[9] = Cell cycle arrest in human A549 cells assessed as accumulation at S phase at 100 nM after 48 hrs by propidium iodide staining based flow cytometry (reference value: 9.4%); assay type: functional; outline: as §2
Sus scrofa = organism: Sus scrofa; assay: Inhibition of porcine brain tubulin polymerization at 3 uM in presence of GTP by fluorescence assay relative to control
Outline: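 Fluorescence-reporter tubulin polymerization kit: PEM buffer with […], compound at 3 µM final, CA-4 as positive control. Fluorescence followed at ex 360/em 420 nm for 1 h at 37 °C. Mean ± SD of two experiments run in triplicate.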

[10] = Inhibition of porcine brain tubulin polymerization in presence of GTP by fluorescence assay; set-up: species or system Sus scrofa
Outline: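 Tubulin polymerization IC50: compounds preincubated with tubulin at 0.5, 1, 2, 3 and 5 µM. Reactions in PEM buffer with […], polymerization followed by reporter fluorescence at ex 360/em 420 nm, with CA-4 as reference.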

A549 [11] = assay: Inhibition of alpha-tubulin polymerization in human A549 cells assessed as disruption of microtubule organization at 50 nM after 48 hrs by FITC/DAPI staining based immunofluorescence microscopic assay; assay type: cell-based
Outline: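 A549 cells on coverslips treated at 50 nM for 48 h. Fixed in 3.5% formaldehyde/PBS, permeabilized with Triton X-100/Tween-20, blocked in 2% BSA. Anti-tubulin primary (1:200, 4 h) and FITC anti-mouse secondary (1:500, 1 h), DAPI mounting, confocal imaging.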

A549 [12] = assay: Inhibition of alpha-tubulin polymerization in human A549 cells assessed as increase in soluble tubulin fraction at 1 uM after 48 hrs by Western blot method; assay type: cell-based
Outline: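 A549 cells (1 × 10⁵/well) treated at 1 µM for 48 h alongside DMSO, CA-4 and paclitaxel controls. Soluble fraction released with warm Pipes-KOH pH 6.8/Triton lysis buffer (3 min, 30 °C); insoluble fraction taken in Laemmli buffer. Both fractions blotted on SDS-10% PAGE with anti-α-tubulin and ECL detection.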

Homo sapiens = organism: Homo sapiens; assay: Inhibition of colchicine binding to tubulin (unknown origin) at 5 to 20 uM after 60 mins by fluorescence assay
Outline: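 Tubulin (3 µM) incubated with compound at 5–20 µM, with and without colchicine (3 µM), in 30 mM Tris for 60 min at 37 °C. Fluorescence read at ex 350/em 435 nm. Tris blank and the colchicine-free signal were subtracted, and values normalized to DMSO. CA-4 and vinblastine served as controls.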

A549 [13] = assay: Induction of apoptosis in human A549 cells assessed as nuclei condensation at 50 nM after 48 hrs by Hoechst 33258 staining based fluorescence microscopic analysis; assay type: functional, cell-based
Outline: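 A549 cells (5 × 10⁴/well) allowed to adhere 48 h, then treated at 50 nM for 48 h at 37 °C. Fixed in 4% paraformaldehyde at 4 °C for 10 min and stained with Hoechst 33258 (5 µg/mL) for 30 min at room temperature. Nuclear condensation scored by fluorescence microscopy (ex 350/em 460 nm, 10X).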

A549 [14] = assay: Induction of apoptosis in human A549 cells assessed as live cells at 100 nM after 48 hrs by Annexin-V FITC/propidium iodide staining based flow cytometry (reference value: 94.2%); assay type: functional
A549 [15] = assay: Induction of apoptosis in human A549 cells assessed as early apoptotic cells at 100 nM after 48 hrs by Annexin-V FITC/propidium iodide staining based flow cytometry (reference value: 5.2%); assay type: functional
A549 [16] = assay: Induction of apoptosis in human A549 cells assessed as late apoptotic cells at 100 nM after 48 hrs by Annexin-V FITC/propidium iodide staining based flow cytometry (reference value: 0.6%); assay type: functional
A549 [17] = assay: Induction of apoptosis in human A549 cells assessed as necrotic cells at 100 nM after 48 hrs by Annexin-V FITC/propidium iodide staining based flow cytometry (reference value: 0.1%); assay type: functional
A549 [18] = assay: Induction of mitochondrial membrane potential loss in human A549 cells at 100 nM after 48 hrs by JC-1 staining based flow cytometry (reference value: 3.8%); assay type: functional
A549 [19] = assay: Induction of mitochondrial membrane potential loss in human A549 cells assessed as intact mitochondrial membrane at 100 nM after 48 hrs by JC-1 staining based flow cytometry (reference value: 95.9%); assay type: functional
A549 [20] = assay: Induction of ROS generation in human A549 cells at 100 nM after 48 hrs by DCFDA staining based flow cytometry (reference value: 4.4%); assay type: functional
[21] = Cell cycle arrest in human A549 cells assessed as accumulation at G0/G1 phase at 50 nM after 48 hrs by propidium iodide staining based flow cytometry (reference value: 78.5%); assay type: functional; outline: as §2
[22] = Cell cycle arrest in human A549 cells assessed as accumulation at G2/M phase at 100 nM after 48 hrs by propidium iodide staining based flow cytometry; assay type: functional; outline: as §2
[23] = Cell cycle arrest in human A549 cells assessed as accumulation at G2/M phase after 48 hrs by propidium iodide staining based flow cytometry; assay type: functional; outline: as §2
A549 [24] = assay: Induction of apoptosis in human A549 cells after 48 hrs by Annexin-V FITC/propidium iodide staining based flow cytometry; assay type: functional, cell-based
A549 [25] = assay: Induction of apoptosis in human A549 cells assessed as live cells at 50 nM after 48 hrs by Annexin-V FITC/propidium iodide staining based flow cytometry (reference value: 94.2%); assay type: functional
A549 [26] = assay: Induction of apoptosis in human A549 cells assessed as early apoptotic cells at 50 nM after 48 hrs by Annexin-V FITC/propidium iodide staining based flow cytometry (reference value: 5.2%); assay type: functional
A549 [27] = assay: Induction of apoptosis in human A549 cells assessed as late apoptotic cells at 50 nM after 48 hrs by Annexin-V FITC/propidium iodide staining based flow cytometry (reference value: 0.6%); assay type: functional
A549 [28] = assay: Induction of apoptosis in human A549 cells assessed as necrotic cells at 50 nM after 48 hrs by Annexin-V FITC/propidium iodide staining based flow cytometry (reference value: 0.1%); assay type: functional
[29] = Depolarization of mitochondrial membrane potential in human A549 cells after 48 hrs by JC-1 staining based flow cytometry; assay type: functional, cell-based
A549 [30] = assay: Induction of mitochondrial membrane potential loss in human A549 cells at 50 nM after 48 hrs by JC-1 staining based flow cytometry (reference value: 3.8%); assay type: functional
A549 [31] = assay: Induction of mitochondrial membrane potential loss in human A549 cells assessed as intact mitochondrial membrane at 50 nM after 48 hrs by JC-1 staining based flow cytometry (reference value: 95.9%); assay type: functional
A549 [32] = assay: Induction of ROS generation in human A549 cells at 50 nM after 48 hrs by DCFDA staining based flow cytometry (reference value: 4.4%); assay type: functional
A549 [33] = assay: Induction of apoptosis in human A549 cells assessed as increase in caspase-3 expression at 50 nM after 48 hrs by Western blot method; assay type: functional, cell-based
Outline: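 Caspase-3 western blot of A549 lysates after 48 h at 50 nM. Proteins extracted in RIPA buffer, 50 µg per lane on 10% SDS-PAGE, transferred to PVDF and blocked with BSA. Primary antibody incubated 24 h, HRP secondary 1 h, chemiluminescent detection, with β-actin as loading control.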

inhibition (Sus scrofa)	IC50 [10]	inhibition (Homo sapiens)	Structure (SMILES)	IC50 [1]	IC50 [2]	IC50 [3]	IC50 [4]	IC50 [5]	Activity [6]	Activity [7]	Activity [8]	Activity [9]	inhibition (A549 [11])	inhibition (A549 [12])	Activity (A549 [13])	Activity (A549 [14])	Activity (A549 [15])	Activity (A549 [18])	Activity (A549 [19])	Activity (A549 [20])	also measured
74.4%	1000 nM	Active	COc1cc(-c2nncn2-c2ccc(-c3nc4ccc(F)cc4s3)cc2C)cc(OC)c1OC	280 nM	150 nM	48 nM	300 nM	1410 nM	14.7%	25.1%	19.8%	15.4%	Active	Active	Active	63.9%	27.2%	22.2%	74.4%	20.9%	Activity [21]: 60.6%; Activity [22]: 65.5%; Activity [23]: Dose-dependent effect; Activity (A549 [24]): Dose-dependent effect; Activity (A549 [16]): 8.2%; Activity (A549 [17]): 0.7%; Activity (A549 [25]): 78.3%; Activity (A549 [26]): 15.1%; Activity (A549 [27]): 5.8%; Activity (A549 [28]): 0.8%; Activity [29]: Dose-dependent effect; Activity (A549 [30]): 12.8%; Activity (A549 [31]): 85.2%; Activity (A549 [32]): 10.4%; Activity (A549 [33]): Active
			Cc1cc(-c2nc3cc(F)ccc3s2)ccc1N															16%	81.8%	10%	
72.9%	1670 nM	Active	COc1ccc2nc(-c3ccc(-n4cnnc4-c4cc(OC)c(OC)c(OC)c4)c(C)c3)sc2c1	480 nM	160 nM	54 nM	670 nM	1130 nM	10.6%	25.9%	21.5%	17.6%	Active	Active	Active	66%	23.7%	16.9%	80.5%	12.3%	Activity [21]: 63.7%; Activity [22]: 59.5%; Activity [23]: Dose-dependent effect; Activity (A549 [24]): Dose-dependent effect; Activity (A549 [16]): 9.2%; Activity (A549 [17]): 1.1%; Activity (A549 [25]): 77.3%; Activity (A549 [26]): 13.5%; Activity (A549 [27]): 8.1%; Activity (A549 [28]): 1.1%; Activity [29]: Dose-dependent effect; Activity (A549 [30]): 11%; Activity (A549 [31]): 87.2%; Activity (A549 [32]): 6.8%; Activity (A549 [33]): Active

Structure (SMILES)	inhibition (Sus scrofa)	IC50 [10]	inhibition (Homo sapiens)	IC50 [1]	IC50 [2]	IC50 [3]	IC50 [4]	IC50 [5]	Activity [6]	Activity [7]	Activity [8]	Activity [9]	inhibition (A549 [11])	inhibition (A549 [12])	Activity (A549 [13])	Activity (A549 [14])	Activity (A549 [15])	Activity (A549 [18])	Activity (A549 [19])	Activity (A549 [20])	also measured
COc1ccc(/C=C\c2cc(OC)c(OC)c(OC)c2)cc1O [COMBRETASTATIN A4]	73.2%	1600 nM	Active	69 nM	5 nM	58 nM	9 nM	43 nM	12.6%	31.3%	26.1%	15.9%	Active	Active	Active	60.8%	24.2%	21.8%	74.9%	18%	Activity (A549 [16]): 13.3%; Activity (A549 [17]): 1.7%
